Experimental data from ChEMBL document CHEMBL1132281, “Compounds that activate the mouse melanocortin-1 receptor identified by screening a small molecule library based upon the beta-turn” (J Med Chem, 1999).

The molecules below were run against Melanocyte-stimulating hormone receptor (Mus musculus, UniProt Q01727) (assay: Agonistic activity against mouse Melanocortin 1 receptor (mMC1R)).
Chain of Melanocyte-stimulating hormone receptor (Q01727 whole entry): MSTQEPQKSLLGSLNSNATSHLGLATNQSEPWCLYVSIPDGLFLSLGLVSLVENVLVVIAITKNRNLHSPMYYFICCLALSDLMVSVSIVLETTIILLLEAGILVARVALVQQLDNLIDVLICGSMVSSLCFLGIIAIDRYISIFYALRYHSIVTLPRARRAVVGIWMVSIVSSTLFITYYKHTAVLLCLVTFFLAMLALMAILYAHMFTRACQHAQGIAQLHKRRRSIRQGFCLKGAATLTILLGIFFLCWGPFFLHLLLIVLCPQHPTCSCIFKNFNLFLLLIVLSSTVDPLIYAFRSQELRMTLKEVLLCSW
Assay type: functional
In short: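 HEK-293 cells (DMEM, 10% fetal calf serum) stably expressing the mouse receptor (pCDNA3, G418 selection) were transfected with a CRE/β-galactosidase reporter. At 48 h post-transfection, cells were stimulated for 6 h in DMEM with 0.1 mg/mL BSA and 0.1 mM IBMX, at 10^-4 to 10^-10 M in triplicate. Lysates were read with ONPG at 37° (OD405), and the data were normalized to protein (OD595) and to forskolin (10^-4 M).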
`CC(=O)N[C@@H](Cc1c[nH]cn1)C(=O)N[C@H](Cc1ccccc1)C(=O)N[C@@H](CCC(N)=O)C(=O)N[C@H](Cc1c[nH]c2ccccc12)C(N)=O` gave an EC50 of 100 µM. Work on `NCCCC[C@H]1NC(=O)[C@H](Cc2c[nH]c3ccccc23)SCCN(CCc2ccccc2)C1=O` yielded an EC50 of 63.4 µM. In the case of `CC(=O)N[C@H](Cc1ccccc1)C(=O)N[C@@H](C)C(=O)N[C@H](Cc1c[nH]c2ccccc12)C(N)=O`, the EC50 is reported as > 100 µM. For `CC(=O)N[C@@H](Cc1cnc[nH]1)C(=O)N[C@H](Cc1ccccc1)C(=O)N[C@@H](C)C(=O)N[C@H](Cc1c[nH]c2ccccc12)C(N)=O`, the EC50 was > 100 µM. Molecule `CC(=O)N[C@H](Cc1ccccc1)C(=O)NCC(=O)N[C@H](Cc1c[nH]c2ccccc12)C(N)=O` has an EC50 of 100 µM. `CC(=O)N[C@H](Cc1ccccc1)C(=O)N[C@@H](CCCCN)C(=O)N[C@H](Cc1c[nH]c2ccccc12)C(N)=O` was tested, and the EC50 was > 100 µM. For `CC(=O)N[C@H](Cc1ccccc1)C(=O)N[C@@H](CCC(N)=O)C(=O)N[C@H](Cc1c[nH]c2ccccc12)C(N)=O`, the EC50 was 100 µM. With `CC(=O)N[C@@H](Cc1c[nH]cn1)C(=O)N[C@H](Cc1ccccc1)C(=O)N[C@@H](CCCCN)C(=O)N[C@H](Cc1c[nH]c2ccccc12)C(N)=O` the EC50 was > 100 µM. With `O=C1[C@H]2CCCN2C(=O)C(Cc2ccc3ccccc3c2)SCCN1CCc1c[nH]c2ccccc12` (stereo not given in full) the EC50 was 42.5 µM. For `CC(=O)N[C@@H](Cc1c[nH]cn1)C(=O)N[C@H](Cc1ccccc1)C(=O)NCC(=O)N[C@H](Cc1c[nH]c2ccccc12)C(N)=O`, the EC50 was > 100 µM.
